Published values pooled from the literature.
Lines come from different studies, so protocols differ.
Target: Tyrosine-protein kinase receptor TYRO3 (TYRO3, Homo sapiens, UniProt Q06418)
Sequence (Q06418 41-890, as in one of the studies): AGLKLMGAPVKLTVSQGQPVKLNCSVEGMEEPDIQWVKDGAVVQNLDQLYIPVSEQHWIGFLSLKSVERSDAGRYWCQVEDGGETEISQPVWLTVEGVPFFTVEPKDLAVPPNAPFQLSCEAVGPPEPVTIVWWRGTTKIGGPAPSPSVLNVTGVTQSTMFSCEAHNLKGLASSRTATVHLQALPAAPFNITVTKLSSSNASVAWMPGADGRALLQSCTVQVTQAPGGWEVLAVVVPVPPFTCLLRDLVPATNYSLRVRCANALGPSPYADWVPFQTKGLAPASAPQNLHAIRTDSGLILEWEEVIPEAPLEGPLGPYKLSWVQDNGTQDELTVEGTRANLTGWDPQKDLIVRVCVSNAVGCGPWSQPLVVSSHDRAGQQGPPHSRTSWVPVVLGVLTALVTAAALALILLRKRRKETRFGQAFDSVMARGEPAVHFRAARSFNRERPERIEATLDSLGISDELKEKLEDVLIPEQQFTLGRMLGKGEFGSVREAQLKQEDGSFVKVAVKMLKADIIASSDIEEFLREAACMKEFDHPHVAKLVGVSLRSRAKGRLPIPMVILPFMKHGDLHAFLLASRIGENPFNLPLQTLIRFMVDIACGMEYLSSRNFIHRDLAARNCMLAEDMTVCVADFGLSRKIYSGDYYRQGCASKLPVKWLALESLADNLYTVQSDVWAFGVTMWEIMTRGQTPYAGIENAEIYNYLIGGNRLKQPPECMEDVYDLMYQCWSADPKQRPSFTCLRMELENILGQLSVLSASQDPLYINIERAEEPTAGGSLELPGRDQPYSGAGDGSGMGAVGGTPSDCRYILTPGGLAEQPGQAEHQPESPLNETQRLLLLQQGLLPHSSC

| Structure (SMILES) | observed | technique | concentration | remaining binding |
| --- | --- | --- | --- | --- |
| NS(=O)(=O)c1cc(NC(=O)C2(c3ccccc3Cl)CC2)ccc1Oc1cccc(Cl)c1 | cell-free assay | competition with immobilised ligand | 1 µM | 100% |
| C=CC(=O)N1CCC(C(=O)NCC(=O)N2CCN(c3nc(-c4cnc(N)nc4C(F)F)nc(N4CCOCC4)n3)CC2)CC1 | binding | competition with immobilised ligand | 1 µM | 100% |
| Cn1nc(C(=O)NCc2ccc(C(=O)O)cc2)cc1-c1ccc2[nH]ccc2c1 | cell-free assay | competition with immobilised ligand | 0.1 µM | 100% |
| CN(CCCC(F)(F)F)c1nccc(-c2cnn3ncccc23)n1 | binding | – | 1 µM | 93% |
| O=C(NCCCN1CCOCC1)c1ccc(Nc2nccc(-c3cc4ccccc4s3)n2)cc1 | binding | competition with immobilised ligand | 1 µM | 90% |
| CN(C)c1ncc(F)c(-c2cnn3ncccc23)n1 | binding | – | 1 µM | 75% |
| Nc1ncc2c(n1)-c1c([nH]c3ccc(C#CC4CC4)cc13)CCCC2 | binding | competition with immobilised ligand | 1 µM | 100% |
| N[C@@H]1CCN(c2nccc(-c3cnn4ncccc34)n2)C1 | binding | – | 1 µM | 100% |
| C[C@@H](c1ccc(-n2cnc3c(N)ncnc32)cc1)N1CCc2nn(C)c(Cc3ccccc3)c2C1=O | binding | competition with immobilised ligand | 0.1 µM | 100% |
| COc1ccnn2ncc(-c3ccnc(N(C)C)n3)c12 | binding | – | 1 µM | 100% |
| CNC(=O)c1ccc(Nc2ncc(C(F)(F)F)c(NCc3nccnc3N(C)S(C)(=O)=O)n2)cc1 | cell-free assay | competition with immobilised ligand | 0.1 µM | 100% |
| c1cnn2ncc(-c3ccnc(N4CCC45COC5)n3)c2c1 | binding | – | 1 µM | 73% |
| O=C(c1ccc(Nc2nccc(-c3cc4ccccc4s3)n2)cc1)N1CCC(N2CCCC2)CC1 | binding | competition with immobilised ligand | 1 µM | 95% |
| FC(F)(F)Oc1cccc(-c2cnc3ccc(-c4ccncc4)nn23)c1 | cell-free assay | competition with immobilised ligand | 5 µM | 83% |
| CNC(=O)[C@@H]1CC[C@@H](n2c(-c3ccc4cnccc4c3)nc3ccc(C(=O)NCc4cccc(C(N)=O)c4)cc32)C1 | binding | competition with immobilised ligand | 1 µM | 100% |
| O=C(Nc1c[nH]nc1C(=O)NC1CCNCC1)c1cc(F)cc(F)c1 | binding | competition with immobilised ligand | 1 µM | 100% |
| O=c1nc(-c2ccccn2)sc2ccccc12 | cell-free assay | competition with immobilised ligand | 1 µM | 80% |
| Cc1cnn2ncc(-c3ccnc(N(C)C)n3)c2c1 | binding | – | 1 µM | 100% |
| CCc1ccccc1C(=O)Nc1n[nH]c2c(C)c(F)c(C3C(C#N)=C(C)N(C)C(C)=C3C#N)cc12 | cell-free assay | competition with immobilised ligand | 1 µM | 100% |
| C[C@@H]1CCN(c2nccc(-c3cnn4ncccc34)n2)C1 | binding | – | 1 µM | 100% |
| CNCc1ccccc1-c1csc([C@H](C)Nc2nc(C)nc3cc(OC)c(OC)cc23)c1 | cell-free assay | competition with immobilised ligand | 1 µM | 100% |
| O=C(c1ccc(Nc2ncc(Cl)c(-c3cc4ccccc4s3)n2)cc1)N1CCC(N2CCCC2)CC1 | binding | competition with immobilised ligand | 1 µM | 44% |
